Laboratory results: ChEMBL document CHEMBL4038284, “Synthesis of novel quinoline-based 4,5-dihydro-1H-pyrazoles as potential anticancer, antifungal, antibacterial and antiprotozoal agents” (Eur J Med Chem, 2017)
Active and inactive are the calls of the source. The calls are words filed in the database; no cut-off is given here.

Assays:
M14 = test: Growth inhibition of human M14 cells incubated for 48 hrs by sulforhodamine B assay; assay type: functional; details: M14, 48 h
Outline: (§1)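 Five-dose NCI SRB assay at 100, 10, 1.0, 0.1 and 0.01 μM for 48 h at 37 °C, 5% CO2. Medium was RPMI-1640 with 5% FBS and 2 mM glutamine. Time-zero plates were TCA-fixed at compound addition, A515 read after SRB staining. GI50 was solved from [(Ti−Tz)/(C−Tz)]×100 = 50. Values beyond the tested range are given as > or <.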

DU-145 = test: Growth inhibition of human DU145 cells incubated for 48 hrs by sulforhodamine B assay; assay type: functional; details: DU-145, 48 h
Outline: (§2)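 NCI five-dose SRB assay (100, 10, 1.0, 0.1, 0.01 µM) with 48 h exposure in RPMI-1640 with 5% FBS and 2 mM L-glutamine. Cells fixed with TCA and stained with SRB, read at 515 nm. GI50 is the concentration where [(Ti−Tz)/(C−Tz)]×100 = 50.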

NCI-H322M = test: Growth inhibition of human NCI-H322M cells incubated for 48 hrs by sulforhodamine B assay; assay type: functional; details: for CC50: read-out: LC50 (the source's name); outline: as §1
NCI-H226 = test: Growth inhibition of human NCI-H226 cells incubated for 48 hrs by sulforhodamine B assay; assay type: functional; details: NCI-H226, 48 h; for CC50: read-out: LC50 (the source's name)
Outline: (§3)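 NCI 60-line screen. Cells in RPMI-1640 with 5% FBS and 2 mM L-glutamine, preincubated 24 h, then time-zero plates TCA-fixed. Compounds from DMSO stocks given at five final concentrations (100, 10, 1.0, 0.1, 0.01 µM) for 48 h at 37 °C, 5% CO2. Cells fixed with 10% TCA, SRB-stained, read at 515 nm. GI50 is the concentration giving 50% lower net protein increase versus control.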

UACC-257 [1] = test: Growth inhibition of human UACC257 cells at 10 uM incubated for 48 hrs by sulforhodamine B assay; assay type: functional, cell-based
Outline: (§4)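 NCI-60 single-dose screen at 10 µM for 48 h. Cells were grown in RPMI-1640 with 5% FBS and 2 mM L-glutamine and preincubated 24 h before compound. Time-zero plates were TCA-fixed at compound addition. After exposure, cells were TCA-fixed, stained with SRB and read at 515 nm. Percentage growth was calculated against time-zero and untreated-control absorbances.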

Malme-3M = test: Growth inhibition of human MALME-3M cells incubated for 48 hrs by sulforhodamine B assay; assay type: functional; details: for CC50: read-out: LC50 (the source's name); outline: as §1
UACC-62 = test: Growth inhibition of human UACC62 cells at 10 uM incubated for 48 hrs by sulforhodamine B assay; assay type: functional, cell-based; outline: as §4
MOLT-4 = test: Growth inhibition of human MOLT4 cells incubated for 48 hrs by sulforhodamine B assay; assay type: functional; details: MOLT-4, 48 h; for CC50: read-out: LC50 (the source's name); outline: as §3
786-0 = test: Growth inhibition of human 786-0 cells incubated for 48 hrs by sulforhodamine B assay; assay type: functional; details: 786-0, 48 h; outline: as §2
SF-539 = test: Growth inhibition of human SF539 cells incubated for 48 hrs by sulforhodamine B assay; assay type: functional; details: SF-539, 48 h; for CC50: read-out: LC50 (the source's name)
Outline: (§5)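 NCI-60 panel cells grown in RPMI-1640 with 5% FBS and 2 mM L-glutamine, preincubated 24 h at 37 °C/5% CO2. Time-zero plates were TCA-fixed at compound addition. DMSO stocks were diluted in medium and tested at five final concentrations (100, 10, 1.0, 0.1, 0.01 µM) for 48 h. Cells were TCA-fixed, stained with SRB and read at 515 nm. GI50 = 50% lower net protein increase versus control.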

HCT-116 = test: Growth inhibition of human HCT116 cells at 10 uM incubated for 48 hrs by sulforhodamine B assay; assay type: functional, cell-based
Outline: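 NCI 60-cell-line screen at a single 10 µM dose. Cells in RPMI-1640 with 5% FBS and 2 mM L-glutamine, pre-incubated 24 h, then treated for 48 h at 37 °C. TCA fixation, sulforhodamine B staining, absorbance at 515 nm. Percentage growth calculated against time-zero and untreated controls.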

OVCAR-5 = test: Growth inhibition of human OVCAR5 cells incubated for 48 hrs by sulforhodamine B assay; assay type: functional; details: OVCAR-5, 48 h; for CC50: read-out: LC50 (the source's name); outline: as §3
EKVX = test: Growth inhibition of human EKVX cells incubated for 48 hrs by sulforhodamine B assay; assay type: functional; outline: as §2
UACC-257 [2] = test: Growth inhibition of human UACC257 cells incubated for 48 hrs by sulforhodamine B assay; assay type: functional; details: UACC-257, 48 h; for CC50: read-out: LC50 (the source's name); outline: as §5
Staphylococcus aureus = test: Antibacterial activity against methicillin-sensitive Staphylococcus aureus ATCC 25923 after 24 hrs by resazurin dye based microdilution assay; assay type: functional; details: ATCC 25923, 24 h
Outline: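 MIC taken as the lowest concentration giving visible inhibition and/or by resazurin (1 mg/mL). Gentamicin was the control. Run in duplicate, repeated at least three times.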

SK-MEL-5 = test: Growth inhibition of human SK-MEL-5 cells incubated for 48 hrs by sulforhodamine B assay; assay type: functional; details: SK-MEL-5, 48 h; for CC50: read-out: LC50 (the source's name); outline: as §3
MDA-MB-231 = test: Growth inhibition of human MDA-MB-231 cells incubated for 48 hrs by sulforhodamine B assay; assay type: functional; details: MDA-MB-231, 48 h; outline: as §1
IGROV-1 = test: Growth inhibition of human IGROV1 cells incubated for 48 hrs by sulforhodamine B assay; assay type: functional; details: IGROV-1, 48 h; for CC50: read-out: LC50 (the source's name); outline: as §3
Hs-578T = test: Growth inhibition of human Hs578T cells incubated for 48 hrs by sulforhodamine B assay; assay type: functional; details: for CC50: read-out: LC50 (the source's name); outline: as §1
OVCAR-4 = test: Growth inhibition of human OVCAR4 cells at 10 uM incubated for 48 hrs by sulforhodamine B assay; assay type: functional, cell-based
Outline: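 NCI 60-line panel, single 10 μM dose. Cells were grown in RPMI-1640 with 5% FBS and 2 mM L-glutamine and pre-incubated 24 h before compound addition (DMSO stock). Exposure was 48 h at 37 °C, 5% CO2. Cells were fixed with cold TCA (10% final), stained with 0.4% SRB, bound dye dissolved in 10 mM Tris base, A515 read. Growth was taken relative to time-zero and untreated control plates.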

HOP-62 = test: Growth inhibition of human HOP62 cells incubated for 48 hrs by sulforhodamine B assay; assay type: functional; details: HOP-62, 48 h; for CC50: read-out: LC50 (the source's name); outline: as §2
HCC 2998 = test: Growth inhibition of human HCC2998 cells incubated for 48 hrs by sulforhodamine B assay; assay type: functional; details: HCC 2998, 48 h; for CC50: read-out: LC50 (the source's name); outline: as §3
SF-295 = test: Growth inhibition of human SF295 cells incubated for 48 hrs by sulforhodamine B assay; assay type: functional; details: SF-295, 48 h; for CC50: read-out: LC50 (the source's name); outline: as §1
ACHN = test: Growth inhibition of human ACHN cells incubated for 48 hrs by sulforhodamine B assay; assay type: functional; details: for CC50: read-out: LC50 (the source's name); outline: as §3
SK-MEL-28 = test: Growth inhibition of human SK-MEL-28 cells incubated for 48 hrs by sulforhodamine B assay; assay type: functional; details: SK-MEL-28, 48 h; for CC50: read-out: LC50 (the source's name); outline: as §5
[3] = read-out: LC50 (the source's name)

Structure (SMILES): COc1ccc(C(=O)/C=C/c2cccc(Nc3ccnc4cc(Cl)ccc34)c2)cc1
- GI50 (M14): 1.6 µM
- CC50 (M14; [3]): > 100 µM
- GI50 (DU-145): 2.45 µM
- CC50 (DU-145; [3]): > 100 µM
- GI50 (NCI-H322M): 2.69 µM
- CC50 (NCI-H322M): > 100 µM
- GI50 (NCI-H226): 1.78 µM
- CC50 (NCI-H226): > 100 µM
- growth inhibition (GI) (UACC-257 [1]): Active
- GI50 (Malme-3M): 1.79 µM
- CC50 (Malme-3M): > 100 µM
- growth inhibition (GI) (UACC-62): Active
- GI50 (MOLT-4): 2.9 µM
- CC50 (MOLT-4): > 100 µM
- GI50 (786-0): 1.48 µM
- LC50 (786-0): 77.7 µM
- GI50 (SF-539): 1.7 µM
- CC50 (SF-539): > 100 µM
- growth inhibition (GI) (HCT-116): Active
- GI50 (OVCAR-5): 2.6 µM
- CC50 (OVCAR-5): > 100 µM
- GI50 (EKVX): 1.75 µM
- LC50 (EKVX): > 100 µM
- GI50 (UACC-257 [2]): 2.07 µM
- CC50 (UACC-257 [2]): > 100 µM
- MIC (Staphylococcus aureus): > 1000 µg/mL
- GI50 (SK-MEL-5): 1.32 µM
- CC50 (SK-MEL-5): > 100 µM
- GI50 (MDA-MB-231): 1.91 µM
- CC50 (MDA-MB-231; [3]): > 100 µM
- GI50 (IGROV-1): 1.44 µM
- CC50 (IGROV-1): > 100 µM
- GI50 (Hs-578T): 3.18 µM
- CC50 (Hs-578T): > 100 µM
- growth inhibition (GI) (OVCAR-4): Active
- GI50 (HOP-62): 1.44 µM
- CC50 (HOP-62): > 100 µM
- CC50 (HCC 2998): > 100 µM
- GI50 (SF-295): 0.69 µM
- CC50 (SF-295): > 100 µM
- GI50 (ACHN): 1.73 µM
- CC50 (ACHN): > 100 µM
- GI50 (SK-MEL-28): 1.87 µM
- CC50 (SK-MEL-28): > 100 µM

Structure (SMILES): COc1cc(C(=O)/C=C/c2cccc(Nc3ccnc4cc(Cl)ccc34)c2)cc(OC)c1OC
- GI50 (M14): 1.41 µM
- GI50 (DU-145): 1.46 µM
- GI50 (NCI-H322M): 1.52 µM
- CC50 (NCI-H322M): 7.08 µM
- GI50 (NCI-H226): 1.27 µM
- CC50 (NCI-H226): 6.85 µM
- growth inhibition (GI) (UACC-257 [1]): Active
- GI50 (Malme-3M): 1.46 µM
- CC50 (Malme-3M): 7.8 µM
- growth inhibition (GI) (UACC-62): Active
- GI50 (MOLT-4): 1.79 µM
- CC50 (MOLT-4): > 100 µM
- GI50 (786-0): 0.56 µM
- LC50 (786-0): 4.89 µM
- GI50 (SF-539): 1.36 µM
- CC50 (SF-539): 5.27 µM
- growth inhibition (GI) (HCT-116): Active
- GI50 (OVCAR-5): 1.7 µM
- CC50 (OVCAR-5): 6.37 µM
- GI50 (EKVX): 1.62 µM
- GI50 (UACC-257 [2]): 1.43 µM
- CC50 (UACC-257 [2]): 6.53 µM
- MIC (Staphylococcus aureus): > 1000 µg/mL
- GI50 (SK-MEL-5): 1.38 µM
- CC50 (SK-MEL-5): 5.18 µM
- GI50 (MDA-MB-231): 1.81 µM
- GI50 (IGROV-1): 1.32 µM
- CC50 (IGROV-1): > 100 µM
- GI50 (Hs-578T): 2.49 µM
- CC50 (Hs-578T): > 100 µM
- growth inhibition (GI) (OVCAR-4): Active
- GI50 (HOP-62): 0.68 µM
- CC50 (HOP-62): 6.06 µM
- GI50 (HCC 2998): 1.72 µM
- CC50 (HCC 2998): 5.99 µM
- GI50 (SF-295): 1.42 µM
- CC50 (SF-295): 6.47 µM
- GI50 (ACHN): 1.24 µM
- CC50 (ACHN): 4.99 µM
- GI50 (SK-MEL-28): 1.51 µM
- CC50 (SK-MEL-28): 5.98 µM
